In brackets after ≈: the same amount, converted by molar mass.
Experiments:
Assay type in all cases: functional
Enterococcus faecium [1] = assay: Antibacterial activity against Enterococcus faecium 14-2 after 18 to 24 hrs by two-fold serial dilution method
In short: (§1)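 Twofold serial dilution in agar media against Gram-positive and Gram-negative strains. Plates incubated at 35 °C for 18–24 h. MIC read as the lowest compound concentration giving complete inhibition of bacterial growth.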

Klebsiella pneumoniae [2] = assay: Antibacterial activity against extended-spectrum beta-lactamase producing Klebsiella pneumoniae 14-18 after 18 to 24 hrs by two-fold serial dilution method; in short: as §1
Enterococcus faecium [3] = assay: Antibacterial activity against Enterococcus faecium 14-6 after 18 to 24 hrs by two-fold serial dilution method; in short: as §1
[4] = test system: Staphylococcus epidermidis; assay: Antibacterial activity against methicillin-resistant Staphylococcus epidermidis 14-21 after 18 to 24 hrs by two-fold serial dilution method
In short: (§2)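 Agar media, standard twofold serial dilution. MIC is the lowest concentration giving complete inhibition of bacterial growth after incubation at 35 °C for 18–24 h. Ciprofloxacin and levofloxacin were run as comparators.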

Klebsiella pneumoniae [5] = assay: Antibacterial activity against extended-spectrum beta-lactamase producing Klebsiella pneumoniae 14-19 after 18 to 24 hrs by two-fold serial dilution method; in short: as §1
[6] = test system: Staphylococcus epidermidis; assay: Antibacterial activity against methicillin-resistant Staphylococcus epidermidis 14-39 after 18 to 24 hrs by two-fold serial dilution method; in short: as §2
Pseudomonas aeruginosa [7] = assay: Antibacterial activity against Pseudomonas aeruginosa 14-9 after 18 to 24 hrs by two-fold serial dilution method; in short: as §1
Escherichia coli [8] = assay: Antibacterial activity against Escherichia coli 14-2 after 18 to 24 hrs by two-fold serial dilution method; in short: as §1
Klebsiella pneumoniae [9] = assay: Antibacterial activity against extended-spectrum beta-lactamase producing Klebsiella pneumoniae 14-17 after 18 to 24 hrs by two-fold serial dilution method; in short: as §1
Klebsiella pneumoniae [10] = assay: Antibacterial activity against Klebsiella pneumoniae 14-2 after 18 to 24 hrs by two-fold serial dilution method; in short: as §1
[11] = test system: Staphylococcus epidermidis; assay: Antibacterial activity against methicillin-resistant Staphylococcus epidermidis 14-22 after 18 to 24 hrs by two-fold serial dilution method; in short: as §2
Enterococcus faecalis [12] = assay: Antibacterial activity against Enterococcus faecalis 14-2 after 18 to 24 hrs by two-fold serial dilution method; in short: as §1
Pseudomonas aeruginosa [13] = assay: Antibacterial activity against Pseudomonas aeruginosa 14-14 after 18 to 24 hrs by two-fold serial dilution method; in short: as §1
Klebsiella pneumoniae [14] = assay: Antibacterial activity against Klebsiella pneumoniae 14-4 after 18 to 24 hrs by two-fold serial dilution method; in short: as §1
Escherichia coli [15] = assay: Antibacterial activity against extended-spectrum beta-lactamase producing Escherichia coli 14-2 after 18 to 24 hrs by two-fold serial dilution method; in short: as §1
Staphylococcus aureus [16] = assay: Antibacterial activity against methicillin-sensitive Staphylococcus aureus 14-1 after 18 to 24 hrs by two-fold serial dilution method; in short: as §1
Staphylococcus aureus [17] = assay: Antibacterial activity against Staphylococcus aureus CMCC 26003 after 18 to 24 hrs by two-fold serial dilution method; in short: as §1
Staphylococcus aureus [18] = assay: Antibacterial activity against methicillin-resistant Staphylococcus aureus 14-5 after 18 to 24 hrs by two-fold serial dilution method; in short: as §2
[19] = test system: Staphylococcus epidermidis; assay: Antibacterial activity against methicillin-sensitive Staphylococcus epidermidis 14-2 after 18 to 24 hrs by two-fold serial dilution method; in short: as §1
Escherichia coli [20] = assay: Antibacterial activity against Escherichia coli 14-1 after 18 to 24 hrs by two-fold serial dilution method; in short: as §1
Pseudomonas aeruginosa [21] = assay: Antibacterial activity against Pseudomonas aeruginosa 14-16 after 18 to 24 hrs by two-fold serial dilution method; in short: as §1
Klebsiella pneumoniae [22] = assay: Antibacterial activity against Klebsiella pneumoniae 14-3 after 18 to 24 hrs by two-fold serial dilution method; in short: as §1
Enterococcus faecalis [23] = assay: Antibacterial activity against Enterococcus faecalis 14-1 after 18 to 24 hrs by two-fold serial dilution method; in short: as §1
Staphylococcus aureus [24] = assay: Antibacterial activity against methicillin-sensitive Staphylococcus aureus 14-3 after 18 to 24 hrs by two-fold serial dilution method; in short: as §1
Escherichia coli [25] = assay: Antibacterial activity against extended-spectrum beta-lactamase producing Escherichia coli 14-1 after 18 to 24 hrs by two-fold serial dilution method; in short: as §1
Staphylococcus aureus [26] = assay: Antibacterial activity against methicillin-resistant Staphylococcus aureus 14-4 after 18 to 24 hrs by two-fold serial dilution method; in short: as §2
Enterococcus faecium [27] = assay: Antibacterial activity against Enterococcus faecium 14-5 after 18 to 24 hrs by two-fold serial dilution method; in short: as §1
[28] = test system: Staphylococcus epidermidis; assay: Antibacterial activity against methicillin-resistant Staphylococcus epidermidis 14-37 after 18 to 24 hrs by two-fold serial dilution method; in short: as §2
Pseudomonas aeruginosa [29] = assay: Antibacterial activity against Pseudomonas aeruginosa ATCC 27853 after 18 to 24 hrs by two-fold serial dilution method; in short: as §1
Staphylococcus aureus [30] = assay: Antibacterial activity against methicillin-sensitive Staphylococcus aureus 14-4 after 18 to 24 hrs by two-fold serial dilution method; in short: as §1
Streptococcus pneumoniae = assay: Antibacterial activity against methicillin-resistant Streptococcus pneumoniae ATCC 19615 after 18 to 24 hrs by two-fold serial dilution method; in short: as §2
Klebsiella pneumoniae [31] = assay: Antibacterial activity against Klebsiella pneumoniae 14-1 after 18 to 24 hrs by two-fold serial dilution method; in short: as §1
Pseudomonas aeruginosa [32] = assay: Antibacterial activity against Pseudomonas aeruginosa 14-15 after 18 to 24 hrs by two-fold serial dilution method; in short: as §1
Escherichia coli [33] = assay: Antibacterial activity against Escherichia coli ATCC 25922 after 18 to 24 hrs by two-fold serial dilution method; in short: as §1

| SMILES | MIC (Enterococcus faecium [1]) | MIC (Klebsiella pneumoniae [2]) | MIC (Enterococcus faecium [3]) | MIC [4] | MIC (Klebsiella pneumoniae [5]) | MIC [6] | MIC (Pseudomonas aeruginosa [7]) | MIC (Escherichia coli [8]) | MIC (Klebsiella pneumoniae [9]) | MIC (Klebsiella pneumoniae [10]) | MIC [11] | MIC (Enterococcus faecalis [12]) | MIC (Pseudomonas aeruginosa [13]) | MIC (Klebsiella pneumoniae [14]) | MIC (Escherichia coli [15]) | MIC (Staphylococcus aureus [16]) | MIC (Staphylococcus aureus [17]) | MIC (Staphylococcus aureus [18]) | MIC [19] | MIC (Escherichia coli [20]) | further results |
| --- | --- | --- | --- | --- | --- | --- | --- | --- | --- | --- | --- | --- | --- | --- | --- | --- | --- | --- | --- | --- | --- |
| C[C@H]1COc2c(N3C/C(=N/OCc4ccccc4)C(CNC4CC4)C3)c(F)cc3c(=O)c(C(=O)O)cn1c23 (stereo partly drawn) | 4 µg/mL (≈ 7.68 µM) | 32 µg/mL (≈ 61.5 µM) | 16 µg/mL (≈ 30.7 µM) | 8 µg/mL (≈ 15.4 µM) | 64 µg/mL (≈ 123 µM) | 4 µg/mL (≈ 7.68 µM) | 16 µg/mL (≈ 30.7 µM) | > 64 µg/mL | 32 µg/mL (≈ 61.5 µM) | 64 µg/mL (≈ 123 µM) | 4 µg/mL (≈ 7.68 µM) | 0.5 µg/mL (≈ 0.961 µM) | 64 µg/mL (≈ 123 µM) | 64 µg/mL (≈ 123 µM) | > 64 µg/mL | 2 µg/mL (≈ 3.84 µM) | < 0.008 µg/mL | 4 µg/mL (≈ 7.68 µM) | 8 µg/mL (≈ 15.4 µM) | > 64 µg/mL | MIC (Pseudomonas aeruginosa [21]): 32 µg/mL (≈ 61.5 µM); MIC (Klebsiella pneumoniae [22]): 64 µg/mL (≈ 123 µM); MIC (Enterococcus faecalis [23]): 16 µg/mL (≈ 30.7 µM); MIC (Staphylococcus aureus [24]): 0.125 µg/mL (≈ 0.24 µM); MIC (Escherichia coli [25]): 2 µg/mL (≈ 3.84 µM); MIC (Staphylococcus aureus [26]): 4 µg/mL (≈ 7.68 µM); MIC (Enterococcus faecium [27]): 8 µg/mL (≈ 15.4 µM); MIC [28]: 2 µg/mL (≈ 3.84 µM); MIC (Pseudomonas aeruginosa [29]): 32 µg/mL (≈ 61.5 µM); MIC (Staphylococcus aureus [30]): 0.06 µg/mL (≈ 0.115 µM); MIC (Streptococcus pneumoniae): 0.125 µg/mL (≈ 0.24 µM); MIC (Klebsiella pneumoniae [31]): 32 µg/mL (≈ 61.5 µM); MIC (Pseudomonas aeruginosa [32]): 64 µg/mL (≈ 123 µM); MIC (Escherichia coli [33]): 1 µg/mL (≈ 1.92 µM) |
| CO/N=C1/CN(c2c(F)cc3c(=O)c(C(=O)O)cn4c3c2OC[C@@H]4CF)CC1(C)CNC1CC1 (stereo partly drawn) | 8 µg/mL (≈ 16.8 µM) | 32 µg/mL (≈ 67.2 µM) | 16 µg/mL (≈ 33.6 µM) | 16 µg/mL (≈ 33.6 µM) | > 128 µg/mL | 2 µg/mL (≈ 4.2 µM) | 32 µg/mL (≈ 67.2 µM) | > 128 µg/mL | 32 µg/mL (≈ 67.2 µM) | > 128 µg/mL | 4 µg/mL (≈ 8.39 µM) | 0.5 µg/mL (≈ 1.05 µM) | 128 µg/mL (≈ 269 µM) | 128 µg/mL (≈ 269 µM) | > 128 µg/mL | 4 µg/mL (≈ 8.39 µM) | < 0.008 µg/mL | 4 µg/mL (≈ 8.39 µM) | 16 µg/mL (≈ 33.6 µM) | > 128 µg/mL | MIC (Pseudomonas aeruginosa [21]): 64 µg/mL (≈ 134 µM); MIC (Klebsiella pneumoniae [22]): 128 µg/mL (≈ 269 µM); MIC (Enterococcus faecalis [23]): 16 µg/mL (≈ 33.6 µM); MIC (Staphylococcus aureus [24]): 0.03 µg/mL (≈ 0.063 µM); MIC (Escherichia coli [25]): 8 µg/mL (≈ 16.8 µM); MIC (Staphylococcus aureus [26]): 8 µg/mL (≈ 16.8 µM); MIC (Enterococcus faecium [27]): 4 µg/mL (≈ 8.39 µM); MIC [28]: 16 µg/mL (≈ 33.6 µM); MIC (Pseudomonas aeruginosa [29]): 32 µg/mL (≈ 67.2 µM); MIC (Staphylococcus aureus [30]): 0.03 µg/mL (≈ 0.063 µM); MIC (Streptococcus pneumoniae): 0.25 µg/mL (≈ 0.525 µM); MIC (Klebsiella pneumoniae [31]): > 128 µg/mL; MIC (Pseudomonas aeruginosa [32]): 128 µg/mL (≈ 269 µM); MIC (Escherichia coli [33]): 2 µg/mL (≈ 4.2 µM) |

From ChEMBL document CHEMBL3734675, “Synthesis, antimycobacterial and antibacterial activity of fluoroquinolone derivatives containing an 3-alkoxyimino-4-(cyclopropylanimo)methylpyrrolidine moiety” (2015)
